Experimental data from ChEMBL document CHEMBL1126247, “Iodoaminopotentidine and related compounds: a new class of ligands with high affinity and selectivity for the histamine H2 receptor” (J Med Chem, 1992).

Tests used:
[1] = biological target: Histamine H2 receptor (Cavia porcellus) (UniProt P47747); test: Inhibition of the positive chronotropic response (histamine H2 receptor antagonism) of guinea pig right atrium relative to cimetidine.; assay type: functional, tissue-based; conditions: Cardiac atrium
[2] = biological target: Histamine H2 receptor (Cavia porcellus) (UniProt P47747); test: Histamine H2 receptor antagonistic activity at a concentration of 0.3 uM on the isolated guinea pig right atrium; assay type: functional, tissue-based; conditions: Cardiac atrium
[3] = biological target: Histamine H2 receptor (Cavia porcellus) (UniProt P47747); test: Histamine H2 receptor antagonism at a concentration of 1 umolar on the isolated guinea pig right atrium.; assay type: functional, tissue-based; conditions: Cardiac atrium
[4] = Inhibition of the positive chronotropic response (H2-antagonism) of guinea pig right atrium relative to cimetidine.; assay type: functional, Cavia porcellus, Cardiac atrium
[5] = biological target: Histamine H2 receptor (Cavia porcellus) (UniProt P47747); test: Histamine H2 receptor antagonistic activity at a concentration of 0.3 and 1 uM on the isolated guinea pig right atrium.; assay type: functional, tissue-based; conditions: Cardiac atrium
[6] = biological target: Histamine H2 receptor (Cavia porcellus) (UniProt P47747); test: Histamine H2 receptor antagonistic activity at a concentration of 0.3 and 0.1 uM on the isolated guinea pig right atrium.; assay type: functional, tissue-based; conditions: Cardiac atrium
[7] = biological target: Histamine H2 receptor (Cavia porcellus) (UniProt P47747); test: Potency to inhibit the positive chronotropic response (H2-antagonism) of guinea pig right atrium relative to cimetidine.; assay type: functional, tissue-based; conditions: Cardiac atrium
[8] = biological target: Histamine H1 receptor (Cavia porcellus) (UniProt P31389)
Histamine H2 receptor [9] = biological target: T1, Histamine H2 receptor (Cavia porcellus, UniProt P47747); test: Inhibition of [125I]APT binding to H2 receptors in guinea pig cerebral membranes.; assay type: cell membranes
Method in brief: (§1)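 Striatal membranes from male Hartley guinea pigs (200-300 g) in 50 mM sodium/potassium phosphate, pH 7.5, with 0.1% gelatin. Stopped with cold buffer containing 0.1% BSA, then filtered on polyethylenimine-treated glass-fiber filters and γ-counted. Azido compounds handled under dim light.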

[10] = biological target: Muscarinic acetylcholine receptor M3 (Cavia porcellus) (UniProt Q8VH26)
[11] = biological target: Histamine H2 receptor (Cavia porcellus) (UniProt P47747); conditions: Cardiac atrium, 10 uM
Histamine H2 receptor [12] = biological target: T1, Histamine H2 receptor; test: Histamine H2 receptor antagonistic activity on the isolated guinea pig right atrium.; conditions: read-out: pA2 (converted)
Histamine H2 receptor [13] = biological target: T1, Histamine H2 receptor; test: Inhibition of [125I]APT binding to histamine H2 receptor in guinea pig cerebral membranes.; assay type: cell membranes
Method in brief: as §1, with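 “gelatin. Membranes incubated with 125I-APT 120 min at 25 °C, in triplicate.” for “gelatin.”, “γ-counted. […]” for “γ-counted.”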

Histamine H1 receptor = Histamine H1 receptor (Cavia porcellus, UniProt P31389); test: Histamine H1 receptor antagonistic activity on the isolated guinea pig ileum determined by Schild plot.; assay type: functional, tissue-based; conditions: read-out: pA2 (converted)
Method in brief: (§2)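 Whole proximal guinea pig ileum segments in Tyrode's solution gassed with 95% O2/5% CO2, isotonic recording at 10 mN load. Cumulative histamine (0.01-3 μM) curves. Antagonist applied 10 min before the curve. pK_B from concentration ratio, or pA2 by Schild plot.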

[14] = biological target: Beta-1 adrenergic receptor (Cavia porcellus) (UniProt B0FL73); test: Beta-1 Adrenergic receptor antagonistic activity at concentrations of 10 and 30 uM on the isolated guinea pig right atrium.; assay type: functional, tissue-based; conditions: Cardiac atrium
Method in brief: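 Spontaneously beating guinea pig right atrium, isometric recording of chronotropic response. Cumulative isoprenaline (0.1-30 nM) curves as reference agonist. Incubation handled as in the H2 protocol. pK_B = -log[antagonist] + log(concentration ratio - 1).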

[15] = biological target: Histamine H2 receptor (Cavia porcellus) (UniProt P47747); test: Histamine H2 receptor antagonistic activity at concentrations of 0.3,1 and 3 uM on the isolated guinea pig right atrium.; assay type: functional, tissue-based; conditions: Cardiac atrium
[16] = biological target: Serotonin 2 (5-HT2) receptor (Rattus norvegicus) (UniProt P30994+P08909+P14842); test: 5-hydroxytryptamine 2 receptor antagonistic activity at concentrations of3,10 and 30 uM on the rat tail artery.; assay type: functional, tissue-based
Method in brief: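 Endothelium-denuded ventral tail artery segments from male Wistar rats (280-350 g), resting force 5 mN, 120 min equilibration with one 1 μM 5-HT priming. Two to three cumulative 5-HT (0.01-10 μM) curves per preparation.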

[17] = biological target: Histamine H1 receptor (Cavia porcellus) (UniProt P31389); test: Histamine H1 receptor antagonistic activity at concentrations of 3 and 10 uM on the isolated guinea pig iluem.; assay type: functional; method in brief: as §2
[18] = biological target: Histamine H2 receptor (Cavia porcellus) (UniProt P47747); test: Histamine H2 receptor antagonistic activity on the isolated guinea pig right atrium determined by Schild plot.; assay type: functional, tissue-based; conditions: Cardiac atrium
[19] = biological target: Adrenergic receptor alpha-1 (Rattus norvegicus) (UniProt P15823+P23944+P43140); test: Alpha-1 adrenergic receptor antagonistic activity at concentrations of 3,10,30and 100 uM on the rat aorta.; assay type: functional
Method in brief: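 Endothelium-denuded thoracic aortic rings from the same rats, mounted isometrically, resting force 20 mN. Equilibration 140 min with two primings of 0.1 μM (R)-phenylephrine. Cumulative (R)-phenylephrine (0.003-10 μM) curves recorded with 1 μM (±)-propranolol present.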

[20] = biological target: Muscarinic acetylcholine receptor M3 (Cavia porcellus) (UniProt Q8VH26); test: muscarinic acetylcholine receptor M3 antagonistic activity at concentrations of 3 and 10 uM on the isolated guinea pig iluem.; assay type: functional
Method in brief: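 Guinea pig proximal ileum, isotonic recording under a 10 mN load in gassed Tyrode's solution. Cumulative carbachol (3-300 nM) curves as reference agonist. Antagonist incubated 10 min. pK_B calculated from concentration ratio, or pA2 by Schild plot.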

Histamine H2 receptor (Cavia porcellus), sequence (P47747 whole entry): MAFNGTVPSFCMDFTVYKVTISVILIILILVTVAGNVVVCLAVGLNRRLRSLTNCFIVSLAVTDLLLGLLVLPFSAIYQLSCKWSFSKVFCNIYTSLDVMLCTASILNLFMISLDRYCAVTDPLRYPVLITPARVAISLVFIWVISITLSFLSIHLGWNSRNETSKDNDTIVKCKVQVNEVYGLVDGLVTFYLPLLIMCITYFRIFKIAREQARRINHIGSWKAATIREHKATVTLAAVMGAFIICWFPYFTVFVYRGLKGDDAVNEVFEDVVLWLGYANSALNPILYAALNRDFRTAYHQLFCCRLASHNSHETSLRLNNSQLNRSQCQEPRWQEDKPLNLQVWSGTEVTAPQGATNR
T1 sequence (P47747 whole entry): as above
Histamine H1 receptor (Cavia porcellus), sequence (P31389 whole entry): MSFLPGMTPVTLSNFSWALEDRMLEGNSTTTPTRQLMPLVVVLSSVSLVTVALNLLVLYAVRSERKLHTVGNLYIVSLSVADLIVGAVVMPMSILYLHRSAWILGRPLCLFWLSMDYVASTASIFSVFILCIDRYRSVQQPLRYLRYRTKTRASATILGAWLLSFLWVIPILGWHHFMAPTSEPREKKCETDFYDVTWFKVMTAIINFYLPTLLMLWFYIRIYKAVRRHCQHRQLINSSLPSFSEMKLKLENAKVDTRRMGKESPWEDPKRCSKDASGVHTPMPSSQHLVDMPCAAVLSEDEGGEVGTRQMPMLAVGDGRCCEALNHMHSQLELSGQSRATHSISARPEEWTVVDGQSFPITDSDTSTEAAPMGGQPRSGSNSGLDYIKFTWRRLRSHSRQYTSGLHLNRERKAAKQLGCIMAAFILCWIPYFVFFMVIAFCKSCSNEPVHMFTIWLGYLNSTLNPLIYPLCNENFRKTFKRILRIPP
Muscarinic acetylcholine receptor M3 (Cavia porcellus), sequence (Q8VH26 1-587): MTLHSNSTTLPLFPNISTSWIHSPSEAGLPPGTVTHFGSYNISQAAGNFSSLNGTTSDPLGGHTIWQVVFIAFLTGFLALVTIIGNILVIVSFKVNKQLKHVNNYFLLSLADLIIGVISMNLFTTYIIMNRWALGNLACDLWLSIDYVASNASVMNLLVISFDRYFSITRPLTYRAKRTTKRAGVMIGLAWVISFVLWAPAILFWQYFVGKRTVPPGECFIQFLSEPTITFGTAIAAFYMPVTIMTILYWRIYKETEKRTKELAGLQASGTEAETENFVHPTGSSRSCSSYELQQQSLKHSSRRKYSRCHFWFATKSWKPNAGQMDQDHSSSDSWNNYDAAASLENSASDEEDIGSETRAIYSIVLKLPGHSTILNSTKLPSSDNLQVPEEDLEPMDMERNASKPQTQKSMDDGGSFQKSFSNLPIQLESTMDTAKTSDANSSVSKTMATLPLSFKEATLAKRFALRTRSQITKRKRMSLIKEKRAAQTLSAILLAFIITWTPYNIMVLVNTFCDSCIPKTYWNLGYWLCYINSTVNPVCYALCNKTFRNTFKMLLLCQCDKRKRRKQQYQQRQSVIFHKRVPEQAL
Histamine H1 receptor, sequence (P31389 whole entry): as the sequence (P31389 whole entry) above
Beta-1 adrenergic receptor (Cavia porcellus), sequence (B0FL73 1-467): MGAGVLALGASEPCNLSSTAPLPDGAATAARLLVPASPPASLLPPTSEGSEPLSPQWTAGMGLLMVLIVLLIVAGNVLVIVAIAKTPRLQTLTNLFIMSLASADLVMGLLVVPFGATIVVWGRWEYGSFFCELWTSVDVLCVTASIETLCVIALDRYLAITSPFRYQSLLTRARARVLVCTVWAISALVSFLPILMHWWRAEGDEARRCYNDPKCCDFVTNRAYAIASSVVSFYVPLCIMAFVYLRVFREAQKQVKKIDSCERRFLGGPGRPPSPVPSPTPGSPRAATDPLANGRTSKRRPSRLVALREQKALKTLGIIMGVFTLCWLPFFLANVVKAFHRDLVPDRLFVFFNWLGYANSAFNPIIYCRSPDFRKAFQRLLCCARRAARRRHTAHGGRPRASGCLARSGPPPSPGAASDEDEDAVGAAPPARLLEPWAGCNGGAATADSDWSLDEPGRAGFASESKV
Serotonin 2 (5-HT2) receptor (Rattus norvegicus), sequence (P08909 whole entry, looked up): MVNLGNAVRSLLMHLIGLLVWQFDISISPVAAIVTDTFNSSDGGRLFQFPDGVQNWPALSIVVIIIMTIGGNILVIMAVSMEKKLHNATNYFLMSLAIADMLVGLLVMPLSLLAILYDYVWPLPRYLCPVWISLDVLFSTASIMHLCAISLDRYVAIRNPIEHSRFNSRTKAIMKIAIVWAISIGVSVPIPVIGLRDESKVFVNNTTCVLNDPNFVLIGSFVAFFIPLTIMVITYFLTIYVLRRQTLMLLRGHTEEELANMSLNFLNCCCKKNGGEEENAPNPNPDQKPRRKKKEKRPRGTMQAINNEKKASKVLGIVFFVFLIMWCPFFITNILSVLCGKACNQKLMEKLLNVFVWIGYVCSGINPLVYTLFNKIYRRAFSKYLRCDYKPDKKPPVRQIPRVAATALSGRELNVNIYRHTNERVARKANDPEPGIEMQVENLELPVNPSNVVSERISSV
Serotonin 2 (5-HT2) receptor (Rattus norvegicus), sequence (P14842 whole entry, looked up): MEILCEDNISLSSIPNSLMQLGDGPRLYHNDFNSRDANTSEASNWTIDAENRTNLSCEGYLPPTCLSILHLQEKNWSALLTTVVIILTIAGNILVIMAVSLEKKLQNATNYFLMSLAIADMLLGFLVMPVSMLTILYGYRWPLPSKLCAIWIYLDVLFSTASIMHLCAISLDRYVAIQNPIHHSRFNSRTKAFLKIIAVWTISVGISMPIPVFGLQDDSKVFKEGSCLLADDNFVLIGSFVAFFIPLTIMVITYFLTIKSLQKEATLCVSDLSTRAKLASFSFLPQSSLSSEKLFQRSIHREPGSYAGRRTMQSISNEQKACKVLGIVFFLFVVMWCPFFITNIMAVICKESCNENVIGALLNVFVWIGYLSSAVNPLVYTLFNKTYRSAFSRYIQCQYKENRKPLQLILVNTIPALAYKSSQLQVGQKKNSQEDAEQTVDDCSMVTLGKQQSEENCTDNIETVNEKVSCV
Serotonin 2 (5-HT2) receptor (Rattus norvegicus), sequence (P30994 whole entry, looked up): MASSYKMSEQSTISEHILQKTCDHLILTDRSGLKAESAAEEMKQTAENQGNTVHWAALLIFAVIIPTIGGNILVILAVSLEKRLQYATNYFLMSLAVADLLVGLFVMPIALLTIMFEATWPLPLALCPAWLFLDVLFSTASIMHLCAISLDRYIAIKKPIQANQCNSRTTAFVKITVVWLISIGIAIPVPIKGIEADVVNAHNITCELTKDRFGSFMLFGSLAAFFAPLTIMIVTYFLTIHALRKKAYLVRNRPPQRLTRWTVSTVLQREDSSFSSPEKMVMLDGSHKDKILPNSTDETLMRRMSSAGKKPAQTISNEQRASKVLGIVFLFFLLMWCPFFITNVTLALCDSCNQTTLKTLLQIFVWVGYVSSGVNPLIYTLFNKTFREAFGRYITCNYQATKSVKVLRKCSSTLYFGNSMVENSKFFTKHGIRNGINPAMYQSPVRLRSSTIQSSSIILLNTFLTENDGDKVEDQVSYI

Structure (SMILES)	Relative potency [1] [%]	pKB [3]	Relative potency [4] [%]	other results
N#CN/C(=N\CCNc1ccc(N=[N+]=[N-])cc1[N+](=O)[O-])NCCCCOc1cccc(CN2CCCCC2)c1	1180	–	–	pKB [2]: 7.47
N#CN/C(=N\CCNC(=O)c1ccccc1[N+](=O)[O-])NCCCCOc1cccc(CN2CCCCC2)c1	–	7.52	1318	–
N#CN/C(=N\CCNS(=O)(=O)c1ccccc1)NCCCOc1cccc(CN2CCCCC2)c1	–	–	186	pKB [5]: 6.67
N#CN/C(=N\CCCNC(=O)c1ccc(N=[N+]=[N-])cc1)NCCCOc1cccc(CN2CCCCC2)c1	91	6.36	–	–
N#CN/C(=N\CCCOc1cccc(CN2CCCCC2)c1)NCC(O)CNc1ccccc1[N+](=O)[O-] (stereo not given)	871	–	–	pKB [6]: 7.34
N#CN/C(=N\CCCNC(=O)CCc1ccccc1)NCCCOc1cccc(CN2CCCCC2)c1	–	6.07	47	–
N#CN/C(=N\CCCNC(=O)c1ccccc1)NCCCCOc1cccc(CN2CCCCC2)c1	–	6.6	158	–
N#CN/C(=N\CCNc1ccc(N=[N+]=[N-])cc1[N+](=O)[O-])NCCCOc1cccc(CN2CCCCC2)c1	977	7.39	–	–
N#CN/C(=N\CCNC(=O)c1cccc(I)c1)NCCCCOc1cccc(CN2CCCCC2)c1	–	6.56	–	Relative potency [7]: 145%; pKB [8]: 6.15; Ki (Histamine H2 receptor [9]): 0.00525 µM; pKB [10]: 5.59
O=C(NCCCOc1cccc(CN2CCCCC2)c1)NCCNC(=O)c1ccccc1	–	6.1	50	–
N#CN/C(=N\CCN)NCCCOc1cccc(CN2CCCCC2)c1	–	–	36	pKB [11]: 5.95
N#CN/C(=N\CCCCCCNC(=O)c1ccccc1)NCCCOc1cccc(CN2CCCCC2)c1	–	6.6	158	–
CC(C)(C)OC(=O)Nc1ccc(CC(=O)NCC/N=C(\NC#N)NCCCCOc2cccc(CN3CCCCC3)c2)cc1	–	6.04	44	–
N#CN/C(=N\CCNC(=O)CCCc1ccccc1)NCCCOc1cccc(CN2CCCCC2)c1	–	6.45	112	–
N#CN/C(=N\CCCNc1ccccc1[N+](=O)[O-])NCCCOc1cccc(CN2CCCCC2)c1	1320	–	–	pKB [6]: 7.52
N#CN=C(NCCCOc1cccc(CN2CCCCC2)c1)NCCNC(=O)c1ccc(N)c(I)c1	–	–	–	Kb (Histamine H2 receptor [12]): 0.0275 µM; Ki (Histamine H2 receptor [13]): 0.000708 µM
Cc1ccc(S(=O)(=O)NCC/N=C(\NC#N)NCCCCOc2cccc(CN3CCCCC3)c2)cc1	–	7.29	776	–
CNC(=C[N+](=O)[O-])NCCSCc1ccc(CN(C)C)o1 [RANITIDINE]	631	7.2	–	Ki (Histamine H2 receptor [13]): 0.0537 µM
N#CN/C(=N\CCCNc1ccc(N=[N+]=[N-])cc1[N+](=O)[O-])NCCCCOc1cccc(CN2CCCCC2)c1	145	6.56	–	–
N#CN/C(=N\CCCCCNC(=O)c1ccccc1)NCCCOc1cccc(CN2CCCCC2)c1	–	6.58	151	–
N#CN/C(=N\CCNC(=O)c1ccc(N)c(I)c1)NCCCCOc1cccc(CN2CCCCC2)c1	891	–	–	pKB [2]: 7.35
Nc1ccc(C(=O)NCCCOc2cccc(CN3CCCCC3)c2)cc1	–	6.82	263	–
CC(C)(C)OC(=O)Nc1ccc(C(=O)NCC/N=C(\NC#N)NCCCOc2cccc(CN3CCCCC3)c2)cc1	–	–	295	pKB [5]: 6.87
N#CN/C(=N\CCCNc1ccc(N=[N+]=[N-])cc1[N+](=O)[O-])NCCCOc1cccc(CN2CCCCC2)c1	245	–	–	pKB [2]: 6.79
N#CN=C(NCCCOc1cccc(CN2CCCCC2)c1)NCCNC(=O)c1cccc(I)c1	–	–	–	Ki (Histamine H2 receptor [9]): 0.00263 µM; Kb (Histamine H1 receptor): 2.24 µM

Structure (SMILES)	Relative potency [1] [%]	pKB [3]	Relative potency [4] [%]	other results
N#CN/C(=N\CCNS(=O)(=O)c1ccccc1)NCCCCOc1cccc(CN2CCCCC2)c1	–	7.28	759	–
N#CN/C(=N\CCOC(=O)c1ccccc1)NCCCOc1cccc(CN2CCCCC2)c1	–	7.64	1738	–
N#CN/C(=N\CCNC(=O)c1cccc(N)c1)NCCCOc1cccc(CN2CCCCC2)c1	–	–	776	pKB [5]: 7.29
CN/C(=N\CCSCc1nc[nH]c1C)NC#N	–	6.4	–	–
N#CN/C(=N\CCNC(=O)c1ccccc1)NCCCCOc1cccc(CN2CCCCC2)c1	–	7.67	1862	–
N#CN/C(=N\CCNC(=O)c1ccncc1)NCCCOc1cccc(CN2CCCCC2)c1	–	6.89	309	–
N#CN/C(=N\CCNC(=O)c1ccc(N=[N+]=[N-])c(I)c1)NCCCOc1cccc(CN2CCCCC2)c1	257	–	–	pKB [14]: 5.12; pKB [15]: 6.98; pKB [16]: 6.05; pKB [17]: 5.62; Slope [18]: 1.2; pKB [19]: 6.17; pKB [20]: 5.48
N#CN/C(=N\CCNC(=O)c1ccc(N)cc1)NCCCCOc1cccc(CN2CCCCC2)c1	–	–	589	pKB [2]: 7.17
N#CN/C(=N\CCCNc1ccccc1[N+](=O)[O-])NCCCCOc1cccc(CN2CCCCC2)c1	2820	7.85	–	–
N#CN/C(=N\CCCNC(=O)c1ccccc1)NCCCOc1cccc(CN2CCCCC2)c1	–	–	550	pKB [2]: 7.14
C/N=C(/NC#N)NCCSCc1csc(NC(=N)N)n1	–	7.8	–	–
N#CN/C(=N\CCCCNC(=O)c1ccccc1)NCCCOc1cccc(CN2CCCCC2)c1	–	6.81	257	–
N#CN/C(=N\CCNC(=O)Cc1ccccc1)NCCCOc1cccc(CN2CCCCC2)c1	–	6.93	339	–
N#CN=C(NCCCOc1cccc(CN2CCCCC2)c1)NCCNC(=O)c1ccc(N=[N+]=[N-])c(I)c1	–	–	–	Kb (Histamine H2 receptor [12]): 0.155 µM
Cc1ccc(S(=O)(=O)NCC/N=C(\NC#N)NCCCOc2cccc(CN3CCCCC3)c2)cc1	–	6.13	54	–
N#CN/C(=N\CCCCNC(=O)c1ccc(N)cc1)NCCCOc1cccc(CN2CCCCC2)c1	–	6.31	81	–
N#CN/C(=N\CCCNC(=O)c1ccc(N=[N+]=[N-])cc1)NCCCCOc1cccc(CN2CCCCC2)c1	170	–	–	pKB [2]: 6.63
N#CN/C(=N\CCNC(=O)c1ccc(N=[N+]=[N-])cc1)NCCCCOc1cccc(CN2CCCCC2)c1	1380	–	–	pKB [2]: 7.54
N#CN/C(=N\CCNC(=O)c1cc(I)c(N)c(I)c1)NCCCCOc1cccc(CN2CCCCC2)c1	2880	–	–	pKB [5]: 7.86
Nc1ccc(C(=O)NCCNC(=O)NCCCOc2cccc(CN3CCCCC3)c2)cc1	–	7.23	676	–
N#CN/C(=N\CCCOc1cccc(CN2CCCCC2)c1)NCC(O)CNC(=O)c1ccccc1 (stereo not given)	–	–	813	pKB [5]: 7.31
N#CN/C(=N\CCNC(=O)c1ccc(N=[N+]=[N-])cc1)NCCCOc1cccc(CN2CCCCC2)c1	3160	7.9	–	–
N#CN/C(=N\CCNC(=O)CCc1ccccc1)NCCCOc1cccc(CN2CCCCC2)c1	–	6.27	74	–
N#CN/C(=N\CCNC(=O)c1ccccc1)NCCCOc1cccc(CN2CCCCC2)c1	–	–	2630	pKB [2]: 7.82
